Assay results as given in ChEMBL document CHEMBL3877328, “Identification of allosteric binding sites for PI3Kα oncogenic mutant specific inhibitor design” (Bioorg Med Chem, 2017).

Key:
[1] = target: PI3-kinase p110-alpha/p85-alpha (Homo sapiens) (UniProt P27986+P42336); test: Inhibition of wild type PI3K p110alpha/p85alpha niSH2 (unknown origin) expressed in baculovirus infected sf9 cells assessed as reduction in PIP3 formation at 100 uM using PIP2 as substrate after 45 mins by fluorescence polarization assay relative to control
Outline: (§1)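 Wild-type PI3Kα, either full-length or the p110α/niSH2 construct used for crystallography. Protein was co-expressed in Sf9 cells from p110α and p85α (or niSH2) viruses at MOI ratio 3:2, with J-32 in the medium, and harvested at 48 h. Fragments were added from 10% (v/v) DMSO dilutions and screened at 100 μM. Reactions held 10 μM PIP2 and 25 μM ATP, 45 min at room temperature. PIP3 formation was read by fluorescence polarization.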

[2] = target: T1, Phosphatidylinositol 4,5-bisphosphate 3-kinase catalytic subunit alpha isoform (Homo sapiens, UniProt P42336); test: Inhibition of full length PI3Kalpha (unknown origin) assessed as reduction in PIP3 formation at 100 uM using PIP2 as substrate after 45 mins by fluorescence polarization assay relative to control; outline: as §1
[3] = target: T1, Phosphatidylinositol 4,5-bisphosphate 3-kinase catalytic subunit alpha isoform; test: Inhibition of full length PI3Kalpha (unknown origin) assessed as reduction in PIP3 formation using PIP2 as substrate after 45 mins by fluorescence polarization assay
Outline: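 Wild-type full-length p110α/p85α PI3Kα, baculovirus-expressed in Sf9 cells, purified. Fluorescence polarization kit detecting PIP3 formation. Reaction with 10 μM PIP2 and 25 μM ATP, 45 min at room temperature. Fragments diluted in 10% (v/v) DMSO. Single-point screen at 100 μM; IC50 from dose-response curves over increasing fragment concentrations.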

T1 sequence (P42336 whole entry, canonical isoform): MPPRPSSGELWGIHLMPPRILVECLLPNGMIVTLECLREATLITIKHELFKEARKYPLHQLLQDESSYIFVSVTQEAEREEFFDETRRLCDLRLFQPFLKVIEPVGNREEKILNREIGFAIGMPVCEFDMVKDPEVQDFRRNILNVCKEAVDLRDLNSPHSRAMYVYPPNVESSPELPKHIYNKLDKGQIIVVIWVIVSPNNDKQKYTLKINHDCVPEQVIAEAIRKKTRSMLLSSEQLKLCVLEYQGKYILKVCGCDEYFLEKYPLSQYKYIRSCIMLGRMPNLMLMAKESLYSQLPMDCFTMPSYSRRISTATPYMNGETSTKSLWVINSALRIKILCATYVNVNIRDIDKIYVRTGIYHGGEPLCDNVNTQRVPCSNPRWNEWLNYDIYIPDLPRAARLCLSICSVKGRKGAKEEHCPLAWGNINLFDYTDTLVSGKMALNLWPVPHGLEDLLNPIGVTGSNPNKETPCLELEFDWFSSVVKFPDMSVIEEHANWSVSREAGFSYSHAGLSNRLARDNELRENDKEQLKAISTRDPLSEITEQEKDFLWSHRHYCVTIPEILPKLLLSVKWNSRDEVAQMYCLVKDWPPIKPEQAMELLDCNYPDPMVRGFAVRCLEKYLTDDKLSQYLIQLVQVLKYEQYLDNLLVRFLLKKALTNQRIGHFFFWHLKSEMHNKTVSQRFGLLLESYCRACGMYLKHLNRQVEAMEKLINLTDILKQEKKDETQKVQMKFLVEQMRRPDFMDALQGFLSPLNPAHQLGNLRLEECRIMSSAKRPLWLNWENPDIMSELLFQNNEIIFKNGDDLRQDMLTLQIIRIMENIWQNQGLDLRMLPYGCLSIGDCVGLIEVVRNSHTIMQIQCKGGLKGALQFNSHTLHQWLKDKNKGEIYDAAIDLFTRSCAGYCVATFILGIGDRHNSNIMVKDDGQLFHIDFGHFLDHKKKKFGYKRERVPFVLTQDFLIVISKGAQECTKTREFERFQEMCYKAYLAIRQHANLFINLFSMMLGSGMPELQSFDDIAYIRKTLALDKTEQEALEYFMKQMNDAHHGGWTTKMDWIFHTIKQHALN

OC1CCC(O)CC1 (configuration not stated)
inhibition [1]: < 25% | inhibition [2]: < 25%

CC1C(=O)CCCC1=O
inhibition [1]: < 25% | inhibition [2]: < 25%

Nc1ccccc1CO
inhibition [1]: < 25% | inhibition [2]: < 25%

Cc1cc(C)nc(N)c1
inhibition [1]: < 25% | inhibition [2]: < 25%

Cc1cccc(N)n1
inhibition [1]: < 25% | inhibition [2]: < 25%

O=c1[nH]cc(F)c(=O)[nH]1
inhibition [1]: < 25% | inhibition [2]: < 25%

O=C(O)CCc1ccc(O)cc1
inhibition [1]: < 25% | inhibition [2]: < 25%

O=c1[nH]c(=O)c2nccnc2[nH]1
inhibition [1]: < 25% | inhibition [2]: < 25%

Oc1cccnc1
inhibition [1]: < 25% | inhibition [2]: < 25%

Nc1nc2ccccc2[nH]1
inhibition [1]: < 25% | inhibition [2]: < 25%

Cc1ccnc(N)c1[N+](=O)[O-]
inhibition [1]: < 25% | inhibition [2]: < 25%

CC(C)(C)OC(=O)N1CCC(N)CC1
inhibition [1]: < 25% | inhibition [2]: < 25%

Nc1ccc2[nH]c(C(F)(F)F)nc2c1
inhibition [1]: < 25% | inhibition [2]: < 25%

NS(=O)(=O)c1ccccc1Cl
inhibition [1]: < 25% | inhibition [2]: < 25%

Cc1cc2ccccc2[nH]1
inhibition [1]: < 25% | inhibition [2]: < 25%

Nc1ccc2c(c1)CN=N2
inhibition [1]: < 25% | inhibition [2]: < 25%

N#Cc1cccc(N)c1
inhibition [1]: < 25% | inhibition [2]: < 25%

O=C(O)c1ccccc1O
inhibition [1]: < 25% | inhibition [2]: < 25%

Oc1ccccc1O [CATECHOL]
inhibition [2]: 87% | IC50 [3]: 33 µM

COc1ccccc1C(=O)O
inhibition [1]: < 25% | inhibition [2]: < 25%

Cc1c(N)cccc1N
inhibition [2]: 92% | IC50 [3]: 20 µM
